HSF1 inhib: HSF1 inhibitors in luciferase reporter cells, primary screen, cell-based, NIH3T3, luminescence; NIH3T3-HGL HSE-luciferase, MG132-induced, luminescence 8 h; hits give low values; activity change, negative = inhibition, % at 7.5 µM (by protocol); 300,000 compounds, 0.77% hits;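 active = more than half of replicate wells show activity change below -50%, luminescence cut by over half; inconclusive = some wells, but at most half, below -50%; inactive = no replicate well below -50%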;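 also: luciferase reports HSF-1 transcriptional activity via heat shock element; 0% = median of DMSO wells and -100% = zero luminescence signal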
PHOSPHO1 inh: PubChem AID 1565; recombinant PHOSPHO1, absorbance phosphatase assay; Phosphoethanolamine/phosphocholine phosphatase (Homo sapiens), Q8TCT1; inhibition, % at 13.3 µM; 290,000 compounds, 1.1% hits; in the data active = inhibition above about 60%
Target sequence (Q8TCT1 whole entry, looked up): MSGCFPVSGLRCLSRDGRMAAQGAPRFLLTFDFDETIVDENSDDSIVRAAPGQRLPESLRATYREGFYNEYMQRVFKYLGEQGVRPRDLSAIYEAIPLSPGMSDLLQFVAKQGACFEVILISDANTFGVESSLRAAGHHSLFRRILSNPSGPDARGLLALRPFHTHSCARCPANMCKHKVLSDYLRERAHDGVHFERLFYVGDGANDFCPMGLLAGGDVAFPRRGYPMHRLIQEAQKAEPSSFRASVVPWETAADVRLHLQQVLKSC
core dimer inh: inhibitors of HCV core protein dimerization, primary screen, biochemical, TR-FRET, high-throughput | inhibition, % at 5 µM | 300,000 compounds, 0.33% hits | TR-FRET GST/Flag-core106 dimerization, 1536-well;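 active = inhibition above the mean of all tested compounds plus 3 SD, set per screening campaign, cut at about 45% in these data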
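Assay system: GST-tagged and Flag-tagged HCV core protein residues 1-106 / Times: compound-protein-antibody incubation 4 h at 22.5 °C / Signal: time-resolved FRET, ex 340 nm, em 617 and 671 nm / Evaluation: % inhibition based on acceptor/donor emission ratio / Benchmarks: wells lacking GST-core106 and wells with excess unlabelled core106 / Repeats: singlicate, one well per compound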
ALR inh: inhibitors of human ALR sulfhydryl oxidase, primary screen, biochemical, H2O2 detection, HRP-luminol luminescence, single point; FAD-linked sulfhydryl oxidase ALR (Homo sapiens), P55789; purified ALR, DTT oxidation; inhibition, % (test concentration not listed); 290,000 compounds, 3.8% hits;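 active = mean replicate inhibition above about 79%, with every replicate also reaching it, limit read from the data; inconclusive = only one of the two criteria met; inactive = mean below limit and not every replicate reaching it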
Target sequence (P55789 whole entry, looked up): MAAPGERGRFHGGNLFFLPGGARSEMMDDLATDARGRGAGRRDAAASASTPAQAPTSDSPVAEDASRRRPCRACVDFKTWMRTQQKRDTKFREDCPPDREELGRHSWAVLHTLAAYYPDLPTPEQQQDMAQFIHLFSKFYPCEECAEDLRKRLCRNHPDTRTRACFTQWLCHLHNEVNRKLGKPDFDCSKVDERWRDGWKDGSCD
HSF1 activator: HSF-1 activators, primary screen, NIH3T3-HGL cells, MG132 stress, luminescence, single point | activation, % at 9 µM | 300,000 compounds, 1.7% hits | NIH3T3-HGL HSF-1 luciferase reporter, 8 h; 100% = twice DMSO control signal;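 active = mean replicate activation of at least 50% with a set share of replicates each reaching 50%; inconclusive = only one of those two conditions met; inactive = mean below 50% and too few replicates reaching it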;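 also: 0% = median of the neutral control wells and 100% = twice that signal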
AI-2 QS modul: Vibrio harveyi AI-2 quorum sensing modulators, primary screen, JMH597 strain, luminescence/OD600 ratio; Vibrio harveyi JMH597 AI-2 luminescence/OD600 ratio, 9 h; hits give low values; strain lacks LuxN and CqsS sensors; 0 = neutral-control median; activity change, % at 7.5 µM; 300,000 compounds, 0.4% hits; AID 2094, 2009; in the data active = activity change below about -75%, passing the limit was not always enough; inconclusive = no clear call, values can overlap the other calls;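 also: luminescence divided by OD600 gain over 9 h not by final OD600 alone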
* hit, by the source's call; ? = inconclusive; / = no result given. Most compounds without a hit are left out; they make up all but 6.8% or so of the library.

SMILES	HSF1 inhib	PHOSPHO1 inh	core dimer inh	ALR inh	HSF1 activator	AI-2 QS modul
N#Cc1ccc(Nc2ccccc2)c(N)c1	16	7	-11	98*	7	19
Cc1cc(NC(=O)NC2CC(=O)N(c3ccc4c(c3)OCCO4)C2)no1 (stereo not given)	-8	-32	2	-5	-3	32
Cc1ccc(S(=O)(=O)n2nc(OC(=O)c3ccccc3C)cc2N)cc1	-8	10	11	/	2	31
C#CCOCCOCCOCCNc1nc(N2CCN(C(=O)[C@H](CCC(=O)O)n3cc(CN)nn3)CC2)nc(N2CCN(C(=O)[C@H](CCCCN)n3cc([C@@H](N)CC(N)=O)nn3)CC2)n1	/	/	/	0	/	/
CC1(C)CC(=O)C(C(c2ccco2)C2C(=O)CC(C)(C)CC2=O)C(=O)C1	-7	0	-9	83*	-7	22
O=C(O)CSC1CC(=O)N(c2ccc(Cl)c(Cl)c2)C1=O (stereo not given)	-11	-1	5	98*	-10	23
COc1ccc(C(=O)C2CCCN(Cc3cnc(N4CCCC4)s3)C2)cc1OC (stereo not given)	-9	23	-9	98*	13	28
S=C(NCCCN1CCOCC1)N1CCOCC1	-3	36	0	-1	-19	8
O=c1cc(C(F)(F)F)nc(SCc2cccc3ccccc23)[nH]1	-1	15	7	19	-3	9
Cc1ccc(S(=O)(=O)CNC(=S)c2cccc(C)c2)cc1	4	90*	-8	/	13	42
O=C(COC(=O)c1cc(Br)ccc1O)c1ccc(F)cc1	/	/	/	-3	/	/
CCn1c(C)nnc1SCC(=O)Nc1cccc(Cl)c1	-7	3	0	-2	-2	-9
O=C(CSCc1ccco1)c1ccc(Cl)s1	3	48	36	98*	14	19
COc1ccc(C(=O)CC(SCC(NC(C)=O)C(=O)O)c2ccc(Cl)cc2)cc1OC (stereo not given)	0	16	8	92*	7	17
Cc1ccsc1/C=N/NC(=O)c1nnn(-c2nonc2N)c1CN(C)c1ccccc1	-1	18	5	0	-26	22
C[C@H]1COC(=O)CC/C=C\C[C@H](CC(=O)N(CCO)Cc2ccccc2)C(=O)N1	/	/	/	-1	/	/
CN(Cc1ccccc1)C(=O)COC(=O)c1cc2ccccc2oc1=O	/	/	/	4	/	/
CCOc1ccccc1N1CCN(C/C=C/c2ccc(N(C)C)cc2)CC1	-2	-42	-9	99*	-9	9
COc1ccc(NC(=O)CSc2nnc(-c3ccco3)c(-c3ccco3)n2)cc1OC	-8	24	26	90*	12	11
O=[N+]([O-])c1ccc(/C([O-])=C(/C(=S)NCc2ccco2)[n+]2ccccc2)cc1	-4	17	52*	46	2	30
Cc1ccc(S(=O)(=O)c2ncccc2[N+](=O)[O-])cc1	-97*	-7	0	6	-97	36
NC(=O)SCC(=O)Nc1ccc(Cl)c(Cl)c1	/	32	5	98*	/	/
COc1ccccc1OCC(=O)N1CCCC(Nc2ccc(F)c(F)c2)C1 (stereo not given)	-3	43	7	41	-6	15
COc1cccc(Sc2ccccc2/C=N/NC(N)=O)c1	20	37	4	1	57*	15
CCOc1ccc(NC(=O)C2CCCN(c3nn4c(=O)cc(C)nc4s3)C2)cc1 (stereo not given)	-62*	37	1	-8	-69	13
SMILES	HSF1 inhib	PHOSPHO1 inh	core dimer inh	ALR inh	HSF1 activator	AI-2 QS modul
NS(=O)(=O)c1ccc(NC(=O)COC(=O)COc2cccc(C(F)(F)F)c2)cc1	1	0	-7	-1	3	16
Cc1ccccc1OCC(=O)NCC(=O)OCC(=O)c1ccc([N+](=O)[O-])cc1	-3	18	-14	97*	-9	10
Cc1ccc(-c2nc(CS(=O)(=O)CC(=O)NC3CCCCC3C)c(C)o2)cc1 (stereo not given)	0	0	-11	18	5	3
COc1ccc(C(=O)/C=C/Nc2ccc(S(=O)(=O)Nc3cc(OC)nc(OC)n3)cc2)c(OC)c1	-1	2	18	/	31	24
Cc1cc(NC(=O)CSc2nc3ccccc3cc2C#N)no1	23	23	-120	/	?	3
CCn1c(CCNC(=O)c2ccc(C)cc2)n[nH]c1=S	-7	0	-4	1	3	24
CC1CCCCC1NC(=O)Cn1cccc1C(=O)c1ccccc1 (stereo not given)	9	70*	-15	6	9	9
Cc1cc(N2C(=O)C(O)=C(C(=O)c3cc4ccccc4o3)C2c2ccc([N+](=O)[O-])cc2)no1 (stereo not given)	-9	40	16	98*	-6	11
CCCCC(=O)Nc1ccc(C(=O)Nc2ccc(S(=O)(=O)Nc3nccc(C)n3)cc2)cc1	-64*	2	-2	-1	-72	37
COc1ccc(Sc2nc(-c3ccccn3)ncc2OC)cc1	-11	-25	3	?	-15	42
Cc1cc(C(=O)CSc2nnc(-c3ccc(Cl)cc3)n2C)c(C)n1CC1CCCO1 (stereo not given)	-9	-82	-5	25	-5	31
OC1=C(O)c2nc3ccccc3nc21	-2	-6	-35	45	1	15
O=C(Nc1cccc(Br)c1)c1ccc2c(c1)SC1=NS(=O)(=O)CCN12	/	/	/	0	/	/
COc1cc(NC(=O)CN2C(=O)COc3ccc(S(=O)(=O)N4CCOCC4)cc32)cc(OC)c1	1	18	-1	-8	10	33
Cc1ccc(NC(=S)NNC(=O)Cn2nc([N+](=O)[O-])cc2C)cc1	6	96*	-3	85*	16	15
CCOC(=O)C1CCCN(C(=O)c2sc3nc(C)nc(N(CC)CC)c3c2C)C1 (stereo not given)	26	-2	5	2	57*	19
Cc1cc(-c2n[nH]c(=S)n2CC(C)C)cs1	3	16	-5	44	8	4
CC(=O)NCCC(=O)N(Cc1ccccc1)c1nc2c(C)cccc2s1	8	42	-52	-17	14	8
Cc1ccccc1N1CCN(C2CCCN(C(=O)c3cnsn3)C2)CC1 (stereo not given)	-1	4	3	86*	3	5
CCOc1ccc(-n2c(=S)sc3c(=O)[nH]c(SCC(=O)NC(C)CC)nc32)cc1 (stereo not given)	42	20	4	1	72*	26
